Assay results published in ChEMBL document CHEMBL4311984, “Design and synthesis of H2S-donor hybrids: A new treatment for Alzheimer's disease?” (Eur J Med Chem, 2019).
Calls of active or inactive are those of the source. The calls are words filed in the database; no cut-off is given here.

Columns and labels:
BV-2 [1] = assay: Inhibition of LPS-induced nitric oxide in mouse BV2 cells assessed as reduction in intracellular nitric oxide level at 1 uM preincubated with compound for 1 hr followed by LPS addition and measured after 24 hrs by cell analyser based assay (reference value: 145.7 +/- 4.4%); format: functional
BV-2 [2] = assay: Antioxidant activity in mouse BV2 cells assessed as reduction in LPS-induced ROS release at 1 uM preincubated with compound for 1 hr followed by LPS addition and measured after 24 hrs by cell analyser based assay (reference value: 154 +/- 3.8%); format: functional; set-up: scale not given: the % may be the effect or the level left
SH-SY5Y [3] = assay: Neuroprotection against amyloid beta (1 to 42 residues)-induced toxicity in human SH-SY5Y cells preincubated for 24 hrs followed by amyloid beta addition and measured after 4 hrs by MTT-based exocytosis assay; format: functional, cell-based
How it was run: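 Aβ1-42 was dissolved in hexafluoroisopropanol (1 mg/mL), sonicated, held 24 h at room temperature and lyophilised. SH-SY5Y cells, 3 × 10⁴/well, were pretreated 24 h with compound and then given Aβ1-42 oligomers for 4 h at 37 °C. MTT (0.5 mg/mL in HBSS) was applied for 1 h, granules were solubilised in 10% Tween-20, and absorbance read at 570 nm (ref 690).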

BV-2 [4] = assay: Induction of H2S generation in mouse BV2 cells at 100 uM after 45 mins by WSP-1 fluorescence dye based spectrofluorimetric analysis; format: functional, cell-based
How it was run: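 BV-2 cells, 72 × 10³/well, were seeded serum-free 24 h before the assay and loaded with WSP-1 for 30 min. Dye was then replaced with compound in HEPES-buffered saline, pH 7.4 (vehicle DMSO 1%). Fluorescence was recorded for 45 min, and total H₂S release was expressed as AUC of fluorescence index. Data are mean ± SE, n=9, with diallyl disulfide as reference donor.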

SH-SY5Y [5] = assay: Cytotoxicity against human SH-SY5Y cells assessed as cell viability up to 5 uM after 24 hrs by MTT assay; format: cell-based
How it was run: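 SH-SY5Y cells, 2 × 10⁴/well, were allowed 24 h to attach, then exposed for 24 h to a series of concentrations (1.25–40). MTT (0.5 mg/mL in HBSS) was applied for 2 h at 37 °C, and formazan was dissolved in isopropanol and read at 570 nm (ref 690 nm). Results are % viability versus untreated cells.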

BV-2 [6] = assay: Cytoprotection against LPS-induced cell damage in mouse BV2 cells assessed as increase in cell viability at 1 uM preincubated with compound for 1 hr followed by LPS addition and measured after 24 hrs by cell analyser based assay (reference value: 80.6 +/- 1.2%); format: functional
SH-SY5Y [7] = assay: Antioxidant activity in human SH-SY5Y cells assessed as increase in GSH level at 5 uM after 24 hrs by MCB-dye based fluorescence assay relative to control; format: functional
How it was run: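 SH-SY5Y cells, 2 × 10⁴/well, were allowed 24 h to attach, then given compound for 24 h at 37 °C in 5% CO₂. Medium was replaced with monochlorobimane for 30 min at 37 °C, and fluorescence read at ex 355/em 460 nm. Results are percent increase in GSH, mean ± SEM of three independent experiments.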

SH-SY5Y [8] = assay: Antioxidant activity in human SH-SY5Y cells assessed as inhibition of tert-butyl hydroperoxide-induced intracellular ROS generation at 5 uM preincubated with compound for 24 hrs followed by tert-butyl hydroperoxide addition after 30 mins by DCFH-DA dye based fluorescence assay; format: functional, cell-based
How it was run: (§1)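 SH-SY5Y cells, 2 × 10⁴/well, were allowed 24 h to attach, then given compound for 24 h at 37 °C. They were loaded with DCFH-DA ([…]) for 30 min at room temperature and then challenged with H₂O₂ or t-BuOOH, each at 50 µM, for 30 min. Results are percent inhibition of oxidant-induced ROS, mean ± SEM, n=3 independent experiments.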

SH-SY5Y [9] = assay: Antioxidant activity in human SH-SY5Y cells assessed as inhibition of H2O2-induced intracellular ROS generation at 5 uM preincubated with compound for 24 hrs followed by H2O2 addition after 30 mins by DCFH-DA dye based fluorescence assay; format: functional, cell-based; how it was run: as §1
BV-2 [10] = assay: Inhibition of LPS-induced nitric oxide in mouse BV2 cells assessed as intracellular nitric oxide level at 1 uM preincubated with compound for 1 hr followed by LPS addition and measured after 24 hrs by cell analyser based assay (reference value: 145.7 +/- 4.4%); format: functional; set-up: scale not given: the % may be the effect or the level left
[11] = biological target: T1, Nuclear factor erythroid 2-related factor 2 (Homo sapiens) (UniProt Q16236); assay: Activation of Nrf2 in human SH-SY5Y cells at 5 uM after 1 to 6 hrs by ELISA method; format: cell-based
T1 sequence (whole entry): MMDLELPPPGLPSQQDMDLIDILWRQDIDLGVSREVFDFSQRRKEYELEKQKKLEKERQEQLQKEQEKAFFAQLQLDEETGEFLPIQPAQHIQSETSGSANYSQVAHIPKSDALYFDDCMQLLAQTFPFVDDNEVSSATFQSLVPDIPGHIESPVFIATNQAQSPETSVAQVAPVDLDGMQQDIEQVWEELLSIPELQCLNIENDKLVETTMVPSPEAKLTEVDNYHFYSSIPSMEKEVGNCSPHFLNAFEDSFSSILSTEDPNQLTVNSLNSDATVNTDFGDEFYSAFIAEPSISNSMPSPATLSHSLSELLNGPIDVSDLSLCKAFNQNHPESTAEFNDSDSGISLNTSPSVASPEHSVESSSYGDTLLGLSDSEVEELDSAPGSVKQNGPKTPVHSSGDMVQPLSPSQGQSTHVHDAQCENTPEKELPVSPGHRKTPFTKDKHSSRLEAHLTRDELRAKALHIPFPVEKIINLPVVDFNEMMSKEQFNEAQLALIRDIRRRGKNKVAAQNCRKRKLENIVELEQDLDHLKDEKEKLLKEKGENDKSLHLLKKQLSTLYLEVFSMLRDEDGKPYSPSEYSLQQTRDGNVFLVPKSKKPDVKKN
How it was run: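 SH-SY5Y cells, 2 × 10⁶ per dish, exposed to compound for 1, 3 and 6 h at 37 °C in 5% CO₂. Nuclear extracts were then taken and active Nrf2 measured by DNA-binding ELISA (antibody recognises ARE-bound Nrf2). Results are fold increase over matched untreated cells, mean ± SEM of three independent experiments, two-way ANOVA with Bonferroni.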

BV-2 [12] = assay: Antioxidant activity in mouse BV2 cells assessed as effect on LPS-induced ROS release at 1 uM preincubated with compound for 1 hr followed by LPS addition and measured after 24 hrs by cell analyser based assay (reference value: 154 +/- 3.8%); format: functional
BV-2 [13] = assay: Cytoprotection against LPS-induced cell damage in mouse BV2 cells assessed as cell viability at 1 uM preincubated with compound for 1 hr followed by LPS addition and measured after 24 hrs by cell analyser based assay (reference value: 80.6 +/- 1.2%); format: functional; details: read-out: Activity

Question: For `CCN(C)C(=O)Oc1cccc(CNC(=O)C[S+]([O-])CCCCN=C=S)c1` (stereo unspecified), which inhibition (BV-2 [1]) is on record?
Answer: Active

Question: And the Activity (BV-2 [2])?
Answer: 30 - 35%

Question: And the Activity (SH-SY5Y [3])?
Answer: inactive

Question: What about the Activity (BV-2 [4]) of the same compound?
Answer: Active

Question: And the Activity (SH-SY5Y [5])?
Answer: Non-Toxic

Question: And the Activity (BV-2 [6])?
Answer: Active

Question: For `CCN(C)C(=O)Oc1cccc(NC(=O)C[S+]([O-])CCCCN=C=S)c1` (stereo unspecified), which inhibition (BV-2 [1]) is on record?
Answer: Active

Question: And the Activity (BV-2 [2])?
Answer: 30 - 35%

Question: What about the Activity (SH-SY5Y [3]) of the same compound?
Answer: inactive

Question: And the Activity (BV-2 [4])?
Answer: Active

Question: And the Activity (SH-SY5Y [5])?
Answer: Non-Toxic

Question: What about the Activity (BV-2 [6]) of the same compound?
Answer: Active

Question: `C=CCSSCC=C` was tested. Which Activity (BV-2 [4]) did it give?
Answer: Active

Question: How did the Activity (SH-SY5Y [7]) turn out when `CCN(C)C(=O)Oc1cccc(CNC(=O)CSCCCCN=C=S)c1` was run?
Answer: 25.73%

Question: What about the inhibition (BV-2 [1]) of the same compound?
Answer: Active

Question: And the Activity (BV-2 [2])?
Answer: 30 - 35%

Question: What about the Activity (SH-SY5Y [3]) of the same compound?
Answer: inactive

Question: What about the Activity (SH-SY5Y [8]) of the same compound?
Answer: Active

Question: What about the Activity (SH-SY5Y [9]) of the same compound?
Answer: Active

Question: What about the Activity (BV-2 [10]) of the same compound?
Answer: 125.9%

Question: What about the Activity [11] of the same compound?
Answer: inactive

Question: And the Activity (BV-2 [4])?
Answer: Active

Question: What about the Activity (SH-SY5Y [5]) of the same compound?
Answer: Non-Toxic

Question: What about the Activity (BV-2 [6]) of the same compound?
Answer: Active

Question: With `CCN(C)C(=O)Oc1cccc(CCNC(=O)C[S+]([O-])CCCCN=C=S)c1` (stereo unspecified) as the compound, how does the inhibition (BV-2 [1]) read?
Answer: Active

Question: What about the Activity (BV-2 [2]) of the same compound?
Answer: 30 - 35%

Question: And the Activity (SH-SY5Y [3])?
Answer: inactive

Question: What about the Activity (BV-2 [4]) of the same compound?
Answer: Active

Question: What about the Activity (SH-SY5Y [5]) of the same compound?
Answer: Non-Toxic

Question: What does the source list for `CCN(C)C(=O)Oc1cccc([C@H](C)N(C)C)c1` [RIVASTIGMINE]?
Answer: inhibition (BV-2 [1]): Active; Activity (BV-2 [12]): inactive; viability at 1 µM (BV-2 [13]): 84%; Activity (BV-2 [4]): Active

Question: With `CCN(C)C(=O)Oc1cccc(NC(=O)CSCCCCN=C=S)c1` as the compound, how does the Activity (SH-SY5Y [7]) read?
Answer: 35.6%

Question: And the inhibition (BV-2 [1])?
Answer: Active

Question: And the Activity (BV-2 [2])?
Answer: 30 - 35%

Question: And the Activity (SH-SY5Y [3])?
Answer: inactive

Question: And the viability at 1 µM (BV-2 [13])?
Answer: 93%

Question: What about the Activity (SH-SY5Y [8]) of the same compound?
Answer: Active

Question: And the Activity (SH-SY5Y [9])?
Answer: Active

Question: What about the Activity (BV-2 [10]) of the same compound?
Answer: 114%

Question: And the Activity [11]?
Answer: Active

Question: And the Activity (BV-2 [4])?
Answer: Active

Question: What about the Activity (SH-SY5Y [5]) of the same compound?
Answer: Non-Toxic

Question: How did the inhibition (BV-2 [1]) turn out when `CCN(C)C(=O)Oc1cccc(CCNC(=O)CSCCCCN=C=S)c1` was run?
Answer: Active

Question: What about the Activity (BV-2 [2]) of the same compound?
Answer: 30 - 35%

Question: What about the Activity (SH-SY5Y [3]) of the same compound?
Answer: inactive

Question: And the Activity (BV-2 [10])?
Answer: 98.8%

Question: And the Activity (BV-2 [4])?
Answer: Active

Question: What about the Activity (SH-SY5Y [5]) of the same compound?
Answer: Non-Toxic

Question: And the Activity (BV-2 [6])?
Answer: Active
